This note sets out measurements from the RNAGym collection of RNA variant scans (doi:10.1126/science.aae0568).

Fewer inactive variants are shown than the library holds. Some results are limits rather than exact numbers.

The chains are these.
B1: tRNA (parent)
chain: GUUCCGUUGGCGUAAUGGUAACGCGUCUCCCUCCUAAGGAGAAGACUGCGGGUUCGAGUCCCGUACGGAACG

In this data set the parent is B1. Kind of data set: yeast fitness relative to wild type (ratio to wild type); higher = fitter; tRNA-Arg(CCU), competitive growth, 37 C, YPD. In outline: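 Genotype frequency changes were the basis for Darwinian fitness relative to wild type. The frequencies came from 100-nucleotide paired-end sequencing of gene amplicons from the start population and each end population of pooled yeast strains with tRNA-Arg(CCU) gene variants at the native locus. Competition ran in YPD at 37°C for 24 hours in six replicates, genotypes needed ≥ 100 starting reads, and estimates < 0.5 were set to 0.5.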
Regarding GUUCCGUUGGCAUAAUGGUAACGCGUGUCCCUCCUAAGGAGAAGACUGCGGGUUAGAAUCCCGUACGGAACG [G12A C27G C55A G58A], the yeast fitness was at most 0.5.
Regarding GUUCCGUUGGCGUAAUGGUAACGCAUUUCCCUCCUAAGGAGAAGACUGCGGGCUCGAGUCCCGUACGGAGCG [G25A C27U U53C A70G], the yeast fitness was at most 0.5.
In the case of GUUCCGUUGCCGUCAUGAUAACGCGUCUCCCUCCUAAGGAGAAGACUGCGGGUUCGAGUCCCGUACGGAACG [G10C A14C G18A], the yeast fitness is at most 0.5.
In the case of GUUCCGUUGGCGUAAUGGUAACGCGUCUCCCUCCUAAGGAGAAGACUGCGGGUUCGAGACCCGUCCGGAACG [U59A A65C] it was 0.892; in that of GUUCUGUUGGCGUAAUGGUAACGCGUCUCCCUCCUAAGGAGAAGACUGCGGGUUCGAGCCCCGUACGGAACG [C5U U59C], 0.946.
In the case of GUUCCGUUAGUGUAAUGGUAACGCGUCUCCCUCCUAAGGAGAAGAGUGCGGGUUCGAGUCCUGUAUGGAACG [G9A C11U C46G C62U C66U] it was at most 0.5; in that of GUUUCGUUGGCGUAAUGGUAACGCGUCUCCCUCCUACGGAGAAGACUCCCGGUUCGAGUCCCGUACGGAACG [C4U A37C G48C G50C], at most 0.5.
In the case of GUUCCGUUGGCGUAAAGGUAACGCGUCUCCCUCCUAAGGAGAAGGCUGCAGGUUCGAGUCCCGUACGGAACG [U16A A45G G50A] it was at most 0.5.
For GUUCCGUUGGCGUAAUGGUAACGCGUCUCCCUCCUAAGGUGAAGACUGCGGGUUCGAGUCCCGUACGGUCCG [A40U A69U A70C], the yeast fitness was 0.725.
Regarding GUUCCGUUGGCGUAAUGGUAACGCGUCUCCCUCCUAUGGAGAAGACUGCGGGUUCGAGUCCCGUACGGAACG [A37U], the yeast fitness amounted to 0.722.
Take GUUCCGUAGGCGUAAUGGUAACGCGUCUCCCUCAUAAGGAGAAGCCUGCGGGUUCGAGUCCCGUCCGGAACG [U8A C34A A45C A65C]: the yeast fitness turned out to be 0.718.
With GUUCUGUUGGCGUAAUGGUAACGCGUCUCCCUCCUAAGGAGAGGACUGCGGGUUCGAGUCCCGUACGGAACG [C5U A43G], the yeast fitness is 0.966.
For GUUCCGAUGGCGUUAUGGUAAUGCGUAUCCCUUCUAAGGAGAAGCCUGCGGGCUCGAGUCCCGUACGGCACG [U7A A14U C22U C27A C33U A45C U53C A69C] the value was 0.632; for GUUCCGUAGGCGUAAUGAUAACGCGUCUCACACCGAAGGAGAAGACUGCGGGUUUGAGUCCCGUACAGAACG [U8A G18A C30A U32A U35G C55U G67A], at most 0.5; for GUUCCGUUGGCGUAAUGGUAACGGGUCUCCCUCCUAAGGAGAAGACUACGGGUUCGAGUCCCGUACGAAACG [C24G G48A G68A], at most 0.5.
In the case of GUUCCGAUGGCGUAAUGGUAACGCGUUUCCCUCCUAAGGAGAAGACUGCGGGUUCGAGUCCCGUACGGUACG [U7A C27U A69U], the yeast fitness worked out at 0.691.
As to GUUCCGUUGGCGUAAUGGUAACGCGUCUCCCUCUUAAGGAGAAGACUGCGGGAUCGAGUCCCGUACGGAACG [C34U U53A], the yeast fitness is at most 0.5.
For GUUCUGUUGGUGUAAUGGUAACGCGUCUCCCUCCUAAGGAGAAGAUUGCGGGUUCGAGUCCCGUUCGGUACG [C5U C11U C46U A65U A69U] the value was 0.563; for GUUCCGUUGGCGUAAUGGGAACGCGUCUCCCUCCUAAGGACAUGACUGCGGGUUCGAGUCCCGUACGGAACG [U19G G41C A43U], 0.512; for GUCCCGUUGGCGUACUGGUAACGCGUCUCCCUCCUAAGGAGAAGACUGCGCGUUCGAGUCACGUACGGAACG [U3C A15C G51C C61A], at most 0.5.
Regarding GUUCCGUUGGCAUAAUGGUAACCAAUCUCCCUCCUAAGGAGAAGACUGCGGGUUCGAGUCCCGUACGGAACG [G12A G23C C24A G25A], the yeast fitness is at most 0.5.
Turning to GUUACGUUGGCGUAGUGGUAACGCGUCUCCCCCCCAAGGAGAAGACUGCGGGUUCGAGUCCCGUACCGUACG [C4A A15G U32C U35C G67C A69U], the yeast fitness is at most 0.5.
As for GUUCCGUUCGCGUAAUGGUAACGCGUCUCCCUCCUGAGGAGAAGACUGCGGGUUCGAGUCCUGUACGGAACG [G9C A36G C62U], the yeast fitness is at most 0.5.
Turning to GUUCCGUUGGCGUAAUGGUAACGUGUCUCCCUCCUAAGGAGAAGAUUGCGGGUUCGAGUCCCGUACGGAUCG [C24U C46U A70U], the yeast fitness turned out to be 0.75.
Regarding GUUCCGUUGGCAUAAUGGUAACGCGUCUCCCUCCUAAGGAGAAGACUGCGGGUUCGAGUCCUGUACGGAGCG [G12A C62U A70G], the yeast fitness turned out to be 0.69.
For GUUCGGUUGCCGUAAUGGUAACGCGUCUCUCUCCUAAGCAGAAGACUGCGGGUUGGAGUCCCGUACGGAACG [C5G G10C C30U G39C C55G] the value was at most 0.5.
With GUUCCGUUGGCGUAAUGGUAGUGCGUCUCCCUCCUAAGGAGAAGACUGCGGGUUCGAGUCCCGUACAGAACG [A21G C22U G67A], the yeast fitness worked out at 0.575.
Consider GUUCCGCUGGCGUAAUGGUAACGCGUCUCGCUCCUAAGGAGAAGACUGCGGGUUCGAGUCCCGUACGGAACG [U7C C30G], for which the yeast fitness is 0.579.
For GUUCCGUUGGCGUAAUGGCAAUGCGUCUCCCUCCUAAGGAGAAGACUGCGGGUUUGAGUCGCGUACGGAACG [U19C C22U C55U C61G], the yeast fitness is at most 0.5.
For GUUCCGUUGGUGUAAUGGUAACGCGUCUGCUUCGUAAGGAGAAGACUGCGGGUUCGAGUCCCGUACGGACCG [C11U C29G C31U C34G A70C] the value was 0.534; for GUUCCGUUGGCGUAAUGGUAACGCCUCUCCCUCCUAAGGAGAAGACUGCGGGUUCCAGUCGCGUACGGAACG [G25C G56C C61G], at most 0.5.
In the case of GUUCCGUUGGCGUAAUGGUAACGCGGCUCCCUCCUAAGCAGAAGACUGCGGGUUCGAAUCCCGUAUGGAACG [U26G G39C G58A C66U] it was at most 0.5.
In the case of GUUCCGUUGGCGUAAUGGUAAAGCGUCUCCCUCCUAAGGACAAGACUGCGGGCUCGAGUCCCGUACGGAACG [C22A G41C U53C] it was 0.656; in that of GUUCCAUUGGCGUUAUGGUAACGCGUCUCCCUCCUAAGGAGAAGACUGCGGGUUCGAGUCCCGUAUGGAACG [G6A A14U C66U], at most 0.5.
Turning to GUUUCGUUGCCGUAAUCGUAACGCGUGUCCCUCCUAACGAGAAGACUGCGGGUGCGAGUCCCGUACGGAACG [C4U G10C G17C C27G G38C U54G], the yeast fitness was at most 0.5.
For GUUCCGUUGGCGUAAUGGUGACGCGUCUCCUUCCUUAGGAGAAGACUGCGGGUUCGAGUCCCGUACGGAACG [A20G C31U A36U] the value was 0.53; for GUUCCGUUGGCGUAUUGGUAACGCGUCUCCCUCCUAAGGAGAAGAGUGCGGGUUCGAGUCCCGUACGGAUCG [A15U C46G A70U], 0.56.
